From ChEMBL document CHEMBL1157473, “Identification of 4-benzylamino-2-[(4-morpholin-4-ylphenyl)amino]pyrimidine-5-carboxamide derivatives as potent and orally bioavailable STAT6 inhibitors” (Bioorg Med Chem, 2008) come the findings set out here.

Series [1] addresses T1, Signal transducer and activator of transcription 6 (Homo sapiens, UniProt P42226).
T1 sequence (P42226 whole entry): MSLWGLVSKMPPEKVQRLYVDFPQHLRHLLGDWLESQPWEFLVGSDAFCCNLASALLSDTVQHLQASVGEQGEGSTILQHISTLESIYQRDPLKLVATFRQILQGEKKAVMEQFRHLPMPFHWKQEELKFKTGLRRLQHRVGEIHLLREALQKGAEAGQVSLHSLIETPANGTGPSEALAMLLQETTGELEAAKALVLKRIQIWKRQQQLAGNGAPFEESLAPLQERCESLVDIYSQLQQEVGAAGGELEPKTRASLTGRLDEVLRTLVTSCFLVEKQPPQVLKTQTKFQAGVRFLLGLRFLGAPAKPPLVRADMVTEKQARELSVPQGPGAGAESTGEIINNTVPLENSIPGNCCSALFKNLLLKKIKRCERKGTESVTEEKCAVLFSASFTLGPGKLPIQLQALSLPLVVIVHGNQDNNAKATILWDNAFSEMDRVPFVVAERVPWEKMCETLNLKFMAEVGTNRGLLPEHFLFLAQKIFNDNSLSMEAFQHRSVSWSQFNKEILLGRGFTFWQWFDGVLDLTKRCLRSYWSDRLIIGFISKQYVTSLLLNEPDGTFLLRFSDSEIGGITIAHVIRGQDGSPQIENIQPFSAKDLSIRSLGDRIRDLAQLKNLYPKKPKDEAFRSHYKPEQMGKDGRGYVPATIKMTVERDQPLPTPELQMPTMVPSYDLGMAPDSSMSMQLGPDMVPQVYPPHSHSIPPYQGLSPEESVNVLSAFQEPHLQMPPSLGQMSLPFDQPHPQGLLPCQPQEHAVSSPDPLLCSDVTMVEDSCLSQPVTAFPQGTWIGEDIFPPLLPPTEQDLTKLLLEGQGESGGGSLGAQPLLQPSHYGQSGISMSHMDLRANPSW
Kind of series: Inhibition of STAT6 activation in FW4 reporter cells. The series is classed as cell-based.

Series [2] in a line: Half life in BALB/c mouse at 1 mg/kg, iv. The series is classed as ADME, organism-based. Further details: dose 1 mg/kg, route intravenous. The settings on record: in vivo. In outline:
(§1)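 Overnight-fasted 8-week-old female Balb/c mice were given 1 mg/kg by tail-vein injection at 10 mL/kg, in a Cremophor EL/saline-based vehicle. Plasma was extracted by solid-phase extraction and analysed by HPLC-MS-MS.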

Series [3] can be described thus: Oral bioavailability in BALB/c mouse at 3 mg/kg. The series is classed as ADME, organism-based. As to conditions: in vivo. In outline: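 Mice were 8-week-old female Balb/c, fasted overnight, given 3 mg/kg po in 0.5% methylcellulose (10 mL/kg), with 1 mg/kg iv as reference. Vena cava blood was collected at 0.25 to 24 h. Plasma was extracted by solid-phase extraction and quantified by HPLC-MS-MS.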

Series [4] in a line: Volume of distribution in BALB/c mouse at 1 mg/kg, iv. The series is classed as ADME, organism-based. More on the design: dose 1 mg/kg, route intravenous. As to conditions: in vivo. In outline:
as §1

Series [5] is described as follows: Clearance in BALB/c mouse at 1 mg/kg, iv. As to conditions: in vivo. The series is classed as ADME, organism-based. More on the design: dose 1 mg/kg, route intravenous. The essentials:
as §1

A short description of series [6]: Oral bioavailability in BALB/c mouse at 10 mg/kg. The series is classed as ADME, organism-based. As to conditions: in vivo. The essentials:
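Oral dose of 10 mg/kg in 0.5% methylcellulose (10 mL/kg) to overnight-fasted 8-week-old female Balb/c mice, against a 1 mg/kg iv dose. Blood was sampled from the vena cava at 0.25 to 24 h. Plasma was assayed by solid-phase extraction and HPLC-MS-MS.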

Series [7] is described as follows: Dissociation constant, pKa of the compound. The series is classed as physicochemical.

Compound `NC(=O)c1cnc(Nc2ccc(N3CCC(O)C3)cc2)nc1NCc1ccccc1` (stereo not drawn) yielded an IC50 in series [1] of 0.098 µM.

With `NC(=O)c1cnc(Nc2ccc(N3CCCC3)cc2)nc1NCc1ccccc1`, inhibition in series [1] was half-maximal at 0.65 µM (IC50).

In series [1], `NC(=O)c1cnc(Nc2ccc(N3CCCCC3)cc2)nc1NCc1ccccc1` came in with an IC50 of 0.12 µM. In turn, `NC(=O)c1cnc(Nc2ccc(CCO)cc2)nc1NCc1ccccc1` registered a 50% inhibitory concentration (IC50) in series [1] of 0.095 µM. In series [1], `NC(=O)c1cnc(Nc2ccc(CCCO)cc2)nc1NCc1ccccc1` gave a concentration for half-maximal inhibition (IC50) of 0.081 µM. As for `COc1ccccc1CNc1nc(Nc2ccc(N3CCOCC3)cc2)ncc1C(N)=O`, inhibition in series [1] was half-maximal at 0.0082 µM (IC50). Still for that read-out and setting: the figure for `CN1CCN(c2ccc(Nc3ncc(C(N)=O)c(NCc4ccccc4)n3)cc2)CC1` is 0.0062 µM; for `NC(=O)c1cnc(Nc2ccc(N3CCOCC3)cc2)nc1NCc1ccccc1F` it is 0.0014 µM.

In turn, `NC(=O)c1cnc(Nc2ccc(N3CCOCC3)cc2)nc1NCc1ccc(F)cc1` gave an IC50 in series [1] of 0.65 µM. For `NC(=O)c1cnc(Nc2ccc(N3CCNCC3)cc2)nc1NCc1ccccc1`, in series [1], the IC50 stood at 0.007 µM. On to `NC(=O)c1cnc(Nc2ccc(N3CCOCC3)cc2)nc1NCc1ccccc1`, for which the half-life in series [2] is 45.6 min. Further, the bioavailability in series [3] was 30%. The Vd in series [4] amounted to 3.91 L/kg. Besides, the clearance in series [5] stood at 3.58 L/h/kg. In turn, `NC(=O)c1cnc(Nc2ccc(N3CCOCC3)cc2)nc1NCc1ccccc1O` had an IC50 in series [1] of 0.022 µM. Compound `NC(=O)c1cnc(Nc2ccc(N3CCOCC3)cc2)nc1NCc1ccccc1Cl` displayed an IC50 in series [1] of 0.0079 µM. Same read-out and setting: the figure for `NC(=O)c1cnc(Nc2ccc(N3CCOCC3)cc2)nc1NCc1cccc(Cl)c1` is 0.036 µM; for `NC(=O)c1cnc(Nc2ccc(N3CCOCC3)cc2)nc1NCc1cccc(C(F)(F)F)c1` it is 0.13 µM. On the same count and under the same terms, for `COc1cccc(CNc2nc(Nc3ccc(N4CCOCC4)cc3)ncc2C(N)=O)c1` the value was 0.025 µM; for `CSc1ccccc1CNc1nc(Nc2ccc(N3CCOCC3)cc2)ncc1C(N)=O`, 0.023 µM; for `NC(=O)c1cnc(Nc2ccc(N3CCOCC3)cc2)nc1NCc1cc(F)cc(F)c1`, 0.0055 µM. For `NC(=O)c1cnc(Nc2ccc(N3CCOCC3)cc2)nc1NCc1cccc(O)c1`, the IC50 in series [1] came out at 0.019 µM. Still for that read-out and setting: the figure for `NC(=O)c1cnc(Nc2ccc(N3CCOCC3)cc2)nc1NCc1ccccc1N` is 0.31 µM. In the case of `NC(=O)c1cnc(Nc2ccc(N3CCOCC3)cc2)nc1NCc1ccc(F)cc1F`, the half-maximal inhibitory concentration (IC50) in series [1] stood at 0.31 µM. The same measure, in the same setting: for `NC(=O)c1cnc(Nc2ccc(N3CCOCC3)cc2)nc1NCc1cc(F)ccc1F` the value was 0.0016 µM; for `NC(=O)c1cnc(Nc2ccc(N3CCOCC3)cc2)nc1NCc1ccccc1C(F)(F)F`, 0.025 µM; for `Cc1ccccc1CNc1nc(Nc2ccc(N3CCOCC3)cc2)ncc1C(N)=O`, 0.011 µM.

`NC(=O)c1cnc(Nc2ccc(N3CCOCC3)cc2)nc1NCc1cccc(F)c1` had a half-maximal inhibitory concentration (IC50) in series [1] of 0.0018 µM. Same read-out and setting: the figure for `CS(=O)(=O)c1ccccc1CNc1nc(Nc2ccc(N3CCOCC3)cc2)ncc1C(N)=O` is 2 µM; for `CN1CCC(c2ccc(Nc3ncc(C(N)=O)c(NCc4ccccc4)n3)cc2)CC1` it is 0.017 µM. In the case of `NC(=O)c1cnc(Nc2ccc(N3CCC(O)CC3)cc2)nc1NCc1ccccc1`, in series [1], the half-inhibitory concentration (IC50) stood at 0.016 µM. In series [2], `NC(=O)c1cnc(NCCc2cc(Cl)c(O)c(Cl)c2)nc1NCc1ccccc1` showed a half-life of 3.6 min. Moreover, in series [1], the IC50 came to 0.061 µM. Besides, the volume of distribution (Vd) in series [4] is 0.931 L/kg. Also, in series [6], the bioavailability is 1%. This compound also gave a clearance in series [5] of 10.1 L/h/kg. Compound `NC(=O)c1cnc(Nc2ccc(N3CCOCC3)cc2)nc1NCc1cc(F)cc(F)c1F` yielded an IC50 in series [1] of 0.0018 µM. Same read-out and setting: the figure for `NC(=O)c1cnc(Nc2ccc(N3CCOCC3)cc2)nc1NCc1c(F)cccc1F` is 0.0022 µM; for `NC(=O)c1cnc(Nc2ccc(N3CCOCC3)cc2)nc1NCc1ccccc1[N+](=O)[O-]` it is 0.038 µM; for `CC(=O)Nc1ccccc1CNc1nc(Nc2ccc(N3CCOCC3)cc2)ncc1C(N)=O` it is 5.2 µM.

For `NC(=O)c1cnc(Nc2ccc(N3CCOCC3)cc2)nc1NCc1cccc(F)c1F`, the IC50 in series [1] stood at 0.0021 µM. `Oc1c(Cl)cccc1Cl` [2,6-DICHLOROPHENOL] came in with a pKa in series [7] of 7.15. The compound `Oc1ccccc1Cl` [2-CHLOROPHENOL] had a pKa in series [7] of 9.13.
